Laboratory results: ChEMBL document CHEMBL1124270, “Quinolone antibacterial agents. Synthesis and structure-activity relationships of 8-substituted quinoline-3-carboxylic acids and 1,8-naphthyridine-3-carboxylic acids” (1988)
≈ marks a conversion by molar mass, not a printed value.

How the values were obtained:
Type in all cases: functional
[1] = tested on: Escherichia coli; assay: Minimum concentration needed to produce linear DNA at an intensity relative to oxolinic at 10 ug/mL in Escherichia coli H560 in vitro.
In short: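 DNA gyrase cleavage test, run as previously described: end point is the lowest drug level (µg/mL) that yields linear DNA at a band intensity matching oxolinic acid at 10 µg/mL. Values come from duplicate or triplicate experiments and are stated as accurate to ±50%.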

[2] = tested on: Escherichia coli; assay: Minimum inhibitory concentration against Escherichia coli H560 in vitro.
[3] = tested on: Escherichia coli; assay: Minimum inhibitory concentration against Escherichia coli vogel in vitro.
[4] = tested on: Enterobacter cloacae; assay: Minimum inhibitory concentration against Enterobacter cloacae HA 2646 in vitro.
[5] = tested on: Klebsiella pneumoniae; assay: Minimum inhibitory concentration against Klebsiella pneumoniae MGH-2 in vitro.
[6] = tested on: Mus musculus; assay: In vivo potency against Escherichia coli vogel using mouse protection assay when given perorally; details: po, read-out: PD50
[7] = tested on: Mus musculus; assay: In vivo potency against Escherichia coli vogel using mouse protection assay when given subcutaneously; details: sc, read-out: PD50
[8] = tested on: Staphylococcus aureus; assay: In vivo potency against Staphylococcus aureus using mouse protection assay following p.o. administration.; details: po, read-out: PD50
[9] = tested on: Staphylococcus aureus; assay: In vivo potency against Staphylococcus aureus using mouse protection assay following s.c. administration.; details: sc, read-out: PD50
[10] = tested on: Streptococcus pneumoniae; assay: In vivo potency against Streptococcus pneumoniae using mouse protection assay following p.o. administration.; details: po, read-out: PD50
[11] = tested on: Pseudomonas aeruginosa; assay: Minimum inhibitory concentration against Pseudomonas aeruginosa UI-18 in vitro.
[12] = tested on: Providencia rettgeri; assay: Minimum inhibitory concentration against Providencia rettgeri H1771 in vitro.
[13] = tested on: Streptococcus pyogenes; assay: Minimum inhibitory concentration against Streptococcus pyogenes C203 in vitro.
[14] = tested on: Streptococcus pneumoniae; assay: Minimum inhibitory concentration against Streptococcus pneumoniae SV-1 in vitro.
[15] = tested on: Staphylococcus aureus; assay: Minimum inhibitory concentration against Staphylococcus aureus H228 in vitro.
[16] = tested on: Staphylococcus aureus; assay: Minimum inhibitory concentration against Staphylococcus aureus UC-76 in vitro.
[17] = tested on: Enterococcus faecalis; assay: Minimum inhibitory concentration against Streptococcus faecalis MGH-2 in vitro.
[18] = tested on: Streptococcus pneumoniae; assay: In vivo potency against Streptococcus pneumoniae using mouse protection assay following s.c. administration.; details: sc, read-out: PD50
[19] = tested on: Mus musculus; assay: In vivo potency against Staphylococcus aureus using mouse protection assay when given orally; details: po, read-out: PD50
[20] = tested on: Mus musculus; assay: In vivo potency against Streptococcus pneumoniae using mouse protection assay when given orally; details: po, read-out: PD50

| Structure (SMILES) | DNA cleavage conc (gyrase) [1] | MIC [2] | MIC [3] | MIC [4] | MIC [5] | ED50 [6] | ED50 [7] | ED50 [8] | ED50 [9] | ED50 [10] | MIC [11] | MIC [12] | MIC [13] | MIC [14] | MIC [15] | MIC [16] | MIC [17] | ED50 [18] | ED50 [19] | ED50 [20] |
| --- | --- | --- | --- | --- | --- | --- | --- | --- | --- | --- | --- | --- | --- | --- | --- | --- | --- | --- | --- | --- |
| O=C(O)c1cn(C2CC2)c2c(F)c(N3CCNCC3)c(F)cc2c1=O | 0.5 µg/mL | 0.025 µg/mL (≈ 0.0716 µM) | 0.1 µg/mL (≈ 0.286 µM) | 0.05 µg/mL (≈ 0.143 µM) | 0.1 µg/mL (≈ 0.286 µM) | 0.5 mg/kg | 0.3 mg/kg | 7 mg/kg | 3 mg/kg | 59 mg/kg | 0.2 µg/mL (≈ 0.573 µM) | 0.1 µg/mL (≈ 0.286 µM) | 0.8 µg/mL (≈ 2.29 µM) | 0.8 µg/mL (≈ 2.29 µM) | 0.4 µg/mL (≈ 1.15 µM) | 0.1 µg/mL (≈ 0.286 µM) | 0.4 µg/mL (≈ 1.15 µM) | 29 mg/kg | – | – |
| CN(C)CC1CCN(c2c(F)cc3c(=O)c(C(=O)O)cn(C4CC4)c3c2F)C1 (centres undefined) | 0.1 µg/mL | 0.025 µg/mL (≈ 0.0639 µM) | 0.2 µg/mL (≈ 0.511 µM) | 0.2 µg/mL (≈ 0.511 µM) | 0.2 µg/mL (≈ 0.511 µM) | 2 mg/kg | 1 mg/kg | 45 mg/kg | 20 mg/kg | 5 mg/kg | 0.8 µg/mL (≈ 2.04 µM) | 0.8 µg/mL (≈ 2.04 µM) | 0.05 µg/mL (≈ 0.128 µM) | 0.05 µg/mL (≈ 0.128 µM) | 0.025 µg/mL (≈ 0.0639 µM) | 0.025 µg/mL (≈ 0.0639 µM) | 0.025 µg/mL (≈ 0.0639 µM) | 5 mg/kg | – | – |
| CN(C)CC1CCN(c2c(F)cc3c(=O)c(C(=O)O)cn(C4CC4)c3c2N)C1.Cl (centres undefined) | 5 µg/mL | 0.4 µg/mL | 0.4 µg/mL | 0.2 µg/mL | 0.8 µg/mL | 9 mg/kg | 4 mg/kg | 100 mg/kg | 81 mg/kg | – | 3.1 µg/mL | 0.8 µg/mL | 0.4 µg/mL | 0.4 µg/mL | 0.2 µg/mL | 0.1 µg/mL | 0.4 µg/mL | – | – | – |
| O=C(O)c1cn(C2CC2)c2cc(N3CCNCC3)c(F)cc2c1=O [CIPROFLOXACIN] | – | 0.025 µg/mL (≈ 0.0754 µM) | – | – | 0.1 µg/mL (≈ 0.302 µM) | 1 mg/kg | 0.3 mg/kg | 25 mg/kg | 5 mg/kg | > 100 mg/kg | 0.4 µg/mL (≈ 1.21 µM) | 0.1 µg/mL (≈ 0.302 µM) | 0.8 µg/mL (≈ 2.41 µM) | 1.6 µg/mL (≈ 4.83 µM) | 3.1 µg/mL (≈ 9.36 µM) | 0.2 µg/mL (≈ 0.604 µM) | 0.8 µg/mL (≈ 2.41 µM) | 19 mg/kg | – | – |
| CN(C)CC1CCN(c2nc3c(cc2F)c(=O)c(C(=O)O)cn3C2CC2)C1 (centres undefined) | 0.75 µg/mL | 0.05 µg/mL (≈ 0.134 µM) | 0.05 µg/mL (≈ 0.134 µM) | 0.1 µg/mL (≈ 0.267 µM) | 0.2 µg/mL (≈ 0.534 µM) | 2 mg/kg | 1 mg/kg | 31 mg/kg | 27 mg/kg | 7 mg/kg | 0.4 µg/mL (≈ 1.07 µM) | 0.8 µg/mL (≈ 2.14 µM) | 0.1 µg/mL (≈ 0.267 µM) | 0.05 µg/mL (≈ 0.134 µM) | 0.1 µg/mL (≈ 0.267 µM) | 0.05 µg/mL (≈ 0.134 µM) | 0.2 µg/mL (≈ 0.534 µM) | 7 mg/kg | – | – |
| Cl.NC1CCN(c2c(F)cc3c(=O)c(C(=O)O)cn(C4CC4)c3c2Cl)C1 (centres undefined) [CLINAFLOXACIN HYDROCHLORIDE] | 0.5 µg/mL | 0.006 µg/mL | 0.013 µg/mL | 0.025 µg/mL | 0.025 µg/mL | 3 mg/kg | 0.6 mg/kg | 13 mg/kg | 5 mg/kg | 10 mg/kg | 0.05 µg/mL | 0.025 µg/mL | 0.05 µg/mL | 0.05 µg/mL | 0.05 µg/mL | 0.013 µg/mL | 0.05 µg/mL | 4 mg/kg | – | – |
| CC(C)NCC1CCN(c2c(F)cc3c(=O)c(C(=O)O)cn(C4CC4)c3c2F)C1 (centres undefined) | 2.8 µg/mL | 0.05 µg/mL (≈ 0.123 µM) | 0.1 µg/mL (≈ 0.247 µM) | 0.2 µg/mL (≈ 0.493 µM) | 0.2 µg/mL (≈ 0.493 µM) | 6 mg/kg | 1 mg/kg | 42 mg/kg | 12 mg/kg | 7 mg/kg | 1.6 µg/mL (≈ 3.95 µM) | 0.4 µg/mL (≈ 0.987 µM) | 0.05 µg/mL (≈ 0.123 µM) | 0.05 µg/mL (≈ 0.123 µM) | 0.05 µg/mL (≈ 0.123 µM) | 0.013 µg/mL (≈ 0.0321 µM) | 0.025 µg/mL (≈ 0.0617 µM) | 2 mg/kg | – | – |
| NCC1CCN(c2c(F)cc3c(=O)c(C(=O)O)cn(C4CC4)c3c2F)C1 (centres undefined) | 0.25 µg/mL | 0.006 µg/mL (≈ 0.0165 µM) | 0.025 µg/mL (≈ 0.0688 µM) | 0.05 µg/mL (≈ 0.138 µM) | 0.05 µg/mL (≈ 0.138 µM) | 6 mg/kg | – | – | – | – | 0.2 µg/mL (≈ 0.55 µM) | 0.1 µg/mL (≈ 0.275 µM) | 0.013 µg/mL (≈ 0.0358 µM) | 0.006 µg/mL (≈ 0.0165 µM) | 0.025 µg/mL (≈ 0.0688 µM) | 0.003 µg/mL (≈ 0.00826 µM) | 0.013 µg/mL (≈ 0.0358 µM) | – | 78 mg/kg | 10 mg/kg |
| CN(C)CC1CCN(c2c(F)cc3c(=O)c(C(=O)O)cn(C4CC4)c3c2Cl)C1 (centres undefined) | 1 µg/mL | 0.025 µg/mL (≈ 0.0613 µM) | 0.1 µg/mL (≈ 0.245 µM) | 0.2 µg/mL (≈ 0.49 µM) | 0.1 µg/mL (≈ 0.245 µM) | 4 mg/kg | 2 mg/kg | 61 mg/kg | 38 mg/kg | 2 mg/kg | 0.8 µg/mL (≈ 1.96 µM) | 0.4 µg/mL (≈ 0.981 µM) | 0.025 µg/mL (≈ 0.0613 µM) | 0.006 µg/mL (≈ 0.0147 µM) | 0.013 µg/mL (≈ 0.0319 µM) | 0.006 µg/mL (≈ 0.0147 µM) | 0.05 µg/mL (≈ 0.123 µM) | 2 mg/kg | – | – |
